ChEMBL document CHEMBL1127825, “Synthesis and in vitro evaluation of 9-anilino-3,6-diaminoacridines active against a multidrug-resistant strain of the malaria parasite Plasmodium falciparum” (J Med Chem, 1994)
Values after ≈ are worked out from the molar mass of the structure shown.

What was measured:
Plasmodium falciparum [1] = test: (§1) Inhibitory concentration against Plasmodium falciparum K1 infected erythrocytes; assay type: functional
Plasmodium falciparum [2] = test: Inhibitory concentration against Plasmodium falciparum W2 infected erythrocytes; assay type: functional, organism-based
Plasmodium falciparum [3] = test: Minimum inhibitory concentration (IC90) against Plasmodium falciparum K1 infected erythrocytes
Plasmodium falciparum [4] = test: Inhibitory concentration against Plasmodium falciparum D6 infected erythrocytes; assay type: functional, organism-based
Jurkat = test: Concentration required to reduce growth of human jurkat leukemia cells to 50% of control cultures, determined using a 72 hr continuous exposure; assay type: functional, cell-based
In short: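 Human Jurkat leukemia cells given continuous drug exposure for 72 h, then counted on a hemocytometer. IC50 is the concentration that cuts cell growth to 50% of untreated controls. Values are means of at least two independent determinations, with variation typically ±15%.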

Plasmodium falciparum [5] = test: Inhibitory concentration IC50 against Plasmodium falciparum K1 by [3H]hypoxanthine uptake over 24 hr; assay type: functional, organism-based
In short: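 K1 strain of P. falciparum (chloroquine- and pyrimethamine-resistant) in infected erythrocyte suspensions at 0.5% initial parasitemia, exposed to drug for 24 h at 37 °C. Read-out is [3H]hypoxanthine incorporation into parasites. IC50 is the concentration giving 50% inhibition relative to untreated controls.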

[6] = In vitro therapeutic index value is the ratio between IC50 values of [J] and [P]; assay type: cell-based; details: human, Jurkat cells; read-out: TI
Plasmodium falciparum [7] = test: Minimum inhibitory concentration (IC90) against Plasmodium falciparum K1 infected erythrocytes; remark: listed apart in the source
[8] = target: T1, DNA topoisomerase 2 (Plasmodium falciparum K1) (UniProt P41001); test: Minimum inhibitory concentration required to completely inhibit topoisomerase II activity from Plasmodium falciparum was determined using P4 DNA […] assay
T1 sequence (whole entry): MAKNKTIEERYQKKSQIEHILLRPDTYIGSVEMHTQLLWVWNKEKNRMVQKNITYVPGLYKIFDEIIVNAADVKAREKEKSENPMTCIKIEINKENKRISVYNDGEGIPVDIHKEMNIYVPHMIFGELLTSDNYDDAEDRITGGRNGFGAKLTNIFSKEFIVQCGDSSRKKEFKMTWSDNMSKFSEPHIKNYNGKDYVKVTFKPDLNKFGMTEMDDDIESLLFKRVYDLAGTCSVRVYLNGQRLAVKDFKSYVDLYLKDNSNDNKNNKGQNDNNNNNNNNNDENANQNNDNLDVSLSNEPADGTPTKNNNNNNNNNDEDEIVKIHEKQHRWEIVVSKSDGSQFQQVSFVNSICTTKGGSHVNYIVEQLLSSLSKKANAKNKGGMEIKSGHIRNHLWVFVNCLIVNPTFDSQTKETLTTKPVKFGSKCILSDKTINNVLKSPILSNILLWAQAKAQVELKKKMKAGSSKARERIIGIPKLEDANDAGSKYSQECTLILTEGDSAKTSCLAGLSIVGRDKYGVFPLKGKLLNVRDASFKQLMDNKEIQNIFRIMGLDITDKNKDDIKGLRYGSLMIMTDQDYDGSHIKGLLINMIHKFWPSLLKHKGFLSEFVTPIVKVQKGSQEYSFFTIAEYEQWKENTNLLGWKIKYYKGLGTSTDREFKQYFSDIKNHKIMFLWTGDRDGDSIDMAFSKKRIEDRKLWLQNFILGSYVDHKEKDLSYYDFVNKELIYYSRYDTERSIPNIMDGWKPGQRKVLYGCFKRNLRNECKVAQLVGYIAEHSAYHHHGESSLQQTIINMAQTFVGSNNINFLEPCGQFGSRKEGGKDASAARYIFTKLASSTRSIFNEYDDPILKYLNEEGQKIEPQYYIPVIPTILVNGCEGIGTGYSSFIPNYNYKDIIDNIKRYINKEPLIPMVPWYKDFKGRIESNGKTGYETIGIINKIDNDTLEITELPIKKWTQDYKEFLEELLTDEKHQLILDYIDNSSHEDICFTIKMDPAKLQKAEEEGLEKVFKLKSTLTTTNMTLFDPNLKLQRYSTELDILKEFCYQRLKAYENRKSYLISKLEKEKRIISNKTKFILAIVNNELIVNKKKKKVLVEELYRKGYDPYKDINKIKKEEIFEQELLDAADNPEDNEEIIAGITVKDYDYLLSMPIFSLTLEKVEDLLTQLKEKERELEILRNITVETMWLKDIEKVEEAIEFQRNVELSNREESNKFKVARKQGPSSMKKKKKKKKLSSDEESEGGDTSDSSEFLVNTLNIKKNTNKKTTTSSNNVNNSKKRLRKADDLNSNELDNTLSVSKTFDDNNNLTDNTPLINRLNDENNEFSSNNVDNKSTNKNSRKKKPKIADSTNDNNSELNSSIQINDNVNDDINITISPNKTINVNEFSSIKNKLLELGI

Plasmodium falciparum [9] = test: as §1; assay type: functional, organism-based
In short: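 Chloroquine- and pyrimethamine-resistant K1 strain in infected erythrocyte suspensions (0.5% initial parasitemia), exposed to drug for 24 h at 37 °C. Read-out: [3H]hypoxanthine incorporation into parasites. IC50 in μM is the concentration that reduces incorporation to 50% of untreated controls.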

[10] = target: DNA topoisomerase II (Homo sapiens) (UniProt P11388+Q02880); test: Minimum inhibitory concentration required to completely inhibit topoisomerase II activity from jurkat human leukemia cells was determined using P4 DNA unknotting assay
In short: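 Enzyme is a partially purified topoisomerase II extract from midlog Jurkat cells, made by sonication in Tris pH 8/KCl/MgCl2/EGTA buffer with protease inhibitors, then PEG/KCl precipitation. Extract is diluted to a set P4 DNA unknotting activity. Proteinase K method scores unknotting and linearization of phage P4 DNA on 0.7% agarose gels stained with ethidium bromide. MIC is the concentration giving complete inhibition.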

Compound | IC50 (Plasmodium falciparum [1]) | IC50 (Plasmodium falciparum [2]) | IC90 (Plasmodium falciparum [3]) | IC50 (Plasmodium falciparum [4]) | IC50 (Jurkat) | IC50 (Plasmodium falciparum [5]) | selectivity ratio [6] | IC90 (Plasmodium falciparum [7]) | MIC [8] | IC50 (Plasmodium falciparum [9]) | MIC [10]
CCN(CC)CCCC(C)Nc1ccnc2cc(Cl)ccc12 (stereo not given) [CHLOROQUINE] | 250 nM | – | – | – | – | – | – | – | – | – | –
C=C[C@H]1CN2CC[C@H]1C[C@H]2[C@H](O)c1ccnc2ccc(OC)cc12 [QUININE] | – | 100 nM | 300 nM | 48 nM | – | – | – | – | – | – | –
COc1ccc2nc3cc(Cl)ccc3c(Nc3cc(CN4CCCC4)c(O)c(CN4CCCC4)c3)c2n1 [PYRONARIDINE] | 27 nM | 0.8 nM | – | 1 nM | 4000 nM | 2.7 nM | 1480 | – | – | – | –
OC(c1cc(C(F)(F)F)nc2c(C(F)(F)F)cccc12)C1CCCCN1 (stereo not given) [MEFLOQUINE] | – | – | – | 17 nM | – | – | – | 70 nM | – | – | –
Nc1ccc(Nc2c3ccc(N)cc3nc3cc(N)ccc23)cc1 | – | 37 nM | – | 33 nM | 15000 nM | 25 nM | 600 | – | 10 µM (≈ 3.15 µg/mL) | 25 nM | 20 µM (≈ 6.31 µg/mL)
